This is an account of results in ChEMBL document CHEMBL4043089, “Allosteric Targeting of the Fanconi Anemia Ubiquitin-Conjugating Enzyme Ube2T by Fragment Screening” (J Med Chem, 2017).

The target in experiment [1] is T1, Ubiquitin-conjugating enzyme E2 T (Homo sapiens) (UniProt Q9NPD8).
T1 sequence (whole entry): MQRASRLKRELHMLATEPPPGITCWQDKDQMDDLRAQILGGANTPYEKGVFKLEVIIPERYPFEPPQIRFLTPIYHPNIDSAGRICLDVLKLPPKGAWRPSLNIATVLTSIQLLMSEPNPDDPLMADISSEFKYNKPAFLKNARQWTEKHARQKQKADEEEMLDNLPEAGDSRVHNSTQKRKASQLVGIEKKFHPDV
Briefly: Binding affinity to [1H-15N]-labeled N-terminal 6xHis-Smt3 tagged human Ube2T (1 to 154 residues) expressed in Escherichia coli BL21(DE3) by chemical shift perturbation assay.

Experiment [2] deals with Ubiquitin-conjugating enzyme E2 D3 (Homo sapiens) (UniProt P61077). The experiment can be described thus: Inhibition of UbcH5c (unknown origin) assessed as RNF4 ubiquitination at 2.5 mM after 15 mins in presence of fluorescently-labeled […] by fluorescence assay.
Chain of Ubiquitin-conjugating enzyme E2 D3 (Homo sapiens) (P61077 whole entry, looked up): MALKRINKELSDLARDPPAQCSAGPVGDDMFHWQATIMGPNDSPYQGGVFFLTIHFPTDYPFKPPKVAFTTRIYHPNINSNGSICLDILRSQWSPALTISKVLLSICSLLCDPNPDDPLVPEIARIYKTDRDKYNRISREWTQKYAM
For experiment [3], the target named is T1, Ubiquitin-conjugating enzyme E2 T (Homo sapiens). Briefly: Inhibition of full length N-terminal 6xHis-Smt3 tagged human Ube2T expressed in Escherichia coli BL21(DE3) assessed as FANCD2 ubiquitination after 15 mins in presence of fluorescently-labeled Ub/recombinant human E1/ATP by fluorescence assay. In a few lines:
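Ube2T-driven FANCD2 monoubiquitination with E1, FANCL and fluorescently labelled ubiquitin, tested as a four-point titration. Gels were fluorescence-scanned, and the integrated intensity of the monoubiquitinated FANCD2 band was normalized to DMSO reactions. Three independent experiments, plotted as mean ± range.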

Experiment [4] deals with T2, Ubiquitin-conjugating enzyme E2 T (Homo sapiens), Q9NPD8 [P73K].
T2 sequence (whole entry): T1 sequence (whole entry) with P73K
The experiment can be described thus: Binding affinity to full length recombinant N-terminal 6xHis-Smt3 tagged human Ube2T P73K mutant expressed in Escherichia coli BL21(DE3) by ITC. Background: ITC needs no label: the signal is the heat of the interaction.

In experiment [5] the target is T1, Ubiquitin-conjugating enzyme E2 T (Homo sapiens). Briefly: Inhibition of full length N-terminal 6xHis-Smt3 tagged human Ube2T expressed in Escherichia coli BL21(DE3) assessed as FANCD2 ubiquitination at 2.5 mM after 15 mins in presence of fluorescently-labeled Ub/recombinant human E1/FANCL in 0.05% Tween20 containing buffer by fluorescence assay.
The target of experiment [6] is T3, Ubiquitin-conjugating enzyme E2 T (Homo sapiens, UniProt Q9NPD8).
T3 sequence (Q9NPD8 whole entry): T1 sequence (whole entry)
The experiment can be described thus: Binding affinity to full length N-terminal 6xHis-Smt3 tagged human Ube2T expressed in Escherichia coli BL21(DE3) by ITC.

Where a chain is given by its changes, count along the chain named. Calls of active or inactive are those of the source. No cut-off for these calls is given here.

With `N#Cc1cc(-c2ccccc2)oc1N`, the Activity result in experiment [1] is “Dose-dependent effect”.

`NC(=O)c1ccc(-c2ccccn2)s1`: in experiment [1], the Activity entry is “Dose-dependent effect”.

For the compound `Nc1nc(-c2ccccc2)cs1`, the inhibition result in experiment [2] is “inactive”. Further, the Activity entry in experiment [1] was “Dose-dependent effect”. Moreover, the inhibition result in experiment [3] was “Dose-dependent effect”. The result in experiment [4] was Active. The inhibition result in experiment [5] was “Active”.

Turning to `NC(=O)C1CCCc2c1[nH]c1ccc(Cl)cc21` (configuration not stated), the inhibition entry in experiment [2] is “inactive”. Moreover, the Activity result in experiment [1] is “Dose-dependent effect”. Moreover, the inhibition entry in experiment [3] is “Dose-dependent effect”. For the same compound, the result in experiment [4] was Active. Also, the inhibition result in experiment [5] is “Active”.

For `NCc1nc2ccccc2s1`, in experiment [2], the inhibition entry was “inactive”. The Kd (in general, the free concentration of one partner at which half of the binding sites on the other are occupied at equilibrium, for simple one-to-one binding) in experiment [6] was 1.3 mM. Also, the Activity result in experiment [1] was “Dose-dependent effect”. In addition, the inhibition result in experiment [3] is “Dose-dependent effect”. Also, in experiment [5], the inhibition entry is “Active”.
